Measurements published in ChEMBL document CHEMBL1157554, “Biomimetic synthesis and anti-HIV activity of dimeric phloroglucinols” (Bioorg Med Chem, 2010).

Molecular target: Human immunodeficiency virus type 1 reverse transcriptase (Human immunodeficiency virus 1) (UniProt Q72547)
Test: Inhibition of HIV1 reverse transcriptase at 20 ug/mL by EIA
Settings: not given

Compound	inhibition
CC(C)CC(=O)c1c(O)c(C(=O)CC(C)C)c(O)c(C(c2ccc(OCc3ccccc3)cc2)c2c(O)c(C(=O)CC(C)C)c(O)c(C(=O)CC(C)C)c2O)c1O	87.8%
CC(C)CC(=O)c1c(O)c(C(=O)CC(C)C)c(O)c(C(c2ccccn2)c2c(O)c(C(=O)CC(C)C)c(O)c(C(=O)CC(C)C)c2O)c1O	0%
CC(=O)c1c(O)c(C(C)=O)c(O)c(C(c2c(O)c(C(C)=O)c(O)c(C(C)=O)c2O)c2ccnc3ccccc23)c1O	80.5%
CC(=O)c1c(O)c(C(C)=O)c(O)c(C(c2ccc(N(C)C)cc2)c2c(O)c(C(C)=O)c(O)c(C(C)=O)c2O)c1O	13.4%
CC(=O)c1c(O)c(C(C)=O)c(O)c(C(c2c(O)c(C(C)=O)c(O)c(C(C)=O)c2O)C2CCCCC2)c1O	0%
CC(=O)c1c(O)c(C(C)=O)c(O)c(C(c2ccco2)c2c(O)c(C(C)=O)c(O)c(C(C)=O)c2O)c1O	16.2%
CC(C)CC(=O)c1c(O)c(C(=O)CC(C)C)c(O)c(C(c2ccccc2)c2c(O)c(C(=O)CC(C)C)c(O)c(C(=O)CC(C)C)c2O)c1O	4.61%

Tested on: not listed separately
Test: Cytotoxicity against GFP expressing human CEM cells after 48 to 72 hrs by MTT assay
Assay type: cell-based, CCRF-CEM
Settings: not given
Procedure, shortened: (§1)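 MTT assay on uninfected CEM-GFP cells seeded at 2 × 10⁴ cells/well. Samples were added at various concentrations, with untreated or vehicle-treated controls, and incubated 48–72 h. Formazan was solubilized and absorbance read at 540 nm. Non-toxic concentrations were carried into antiviral screening. CC50 was from triplicate determinations.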

Compound	CC50
Cc1cn([C@H]2C[C@H](N=[N+]=[N-])[C@@H](CO)O2)c(=O)[nH]c1=O [ZIDOVUDINE]	24.1 µM
CC(C)CC(=O)c1c(O)c(C(=O)CC(C)C)c(O)c(C(c2ccc(OCc3ccccc3)cc2)c2c(O)c(C(=O)CC(C)C)c(O)c(C(=O)CC(C)C)c2O)c1O	24 µM
CC(C)CC(=O)c1c(O)c(C(=O)CC(C)C)c(O)c(C(c2ccccn2)c2c(O)c(C(=O)CC(C)C)c(O)c(C(=O)CC(C)C)c2O)c1O	38.1 µM
CC(=O)c1c(O)c(C(C)=O)c(O)c(C(c2c(O)c(C(C)=O)c(O)c(C(C)=O)c2O)c2ccnc3ccccc23)c1O	93.4 µM
CC(=O)c1c(O)c(C(C)=O)c(O)c(C(c2ccc(N(C)C)cc2)c2c(O)c(C(C)=O)c(O)c(C(C)=O)c2O)c1O	22.1 µM
CC(=O)c1c(O)c(C(C)=O)c(O)c(C(c2c(O)c(C(C)=O)c(O)c(C(C)=O)c2O)C2CCCCC2)c1O	58.9 µM
CC(=O)c1c(O)c(C(C)=O)c(O)c(C(c2ccco2)c2c(O)c(C(C)=O)c(O)c(C(C)=O)c2O)c1O	61.2 µM
CC(C)CC(=O)c1c(O)c(C(=O)CC(C)C)c(O)c(C(c2ccccc2)c2c(O)c(C(=O)CC(C)C)c(O)c(C(=O)CC(C)C)c2O)c1O	3.15 µM

Tested on: Human immunodeficiency virus
Test: Inhibition of HIV reverse transcriptase at 25 ug/mL
Settings: not given

Compound	inhibition
COc1c(C)c(O)c(C(C)=O)c(O)c1Cc1c(O)c(CC=C(C)C)c(O)c(C(C)=O)c1O	90%

Tested on: Human immunodeficiency virus 1
Test: Antiviral activity against HIV1 NL4-3 infected in GFP expressing human CEM cells assessed as inhibition of viral p24 antigen production at non-toxic concentration after 7 days postinfection by ELISA
Assay type: functional, CCRF-CEM
Settings: not given
Procedure, shortened: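 CEM-GFP reporter T cells infected with HIV-1 NL4.3 at MOI 0.05 and cultured with samples at the highest non-toxic concentration. Virus production was measured in culture supernatant on day 7 post-infection by p24 antigen capture ELISA.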

Compound	inhibition (INH)
CC(C)CC(=O)c1c(O)c(C(=O)CC(C)C)c(O)c(C(c2ccc(O)cc2)c2c(O)c(C(=O)CC(C)C)c(O)c(C(=O)CC(C)C)c2O)c1O	15.6%
CC(C)CC(=O)c1c(O)c(Cc2c(O)c(C(=O)CC(C)C)c(O)c(C(=O)CC(C)C)c2O)c(O)c(C(=O)CC(C)C)c1O	0%
Cc1cn([C@H]2C[C@H](N=[N+]=[N-])[C@@H](CO)O2)c(=O)[nH]c1=O [ZIDOVUDINE]	89.75%
CC(C)C(=O)c1c(O)c(Cc2c(O)c(C(=O)C(C)C)c(O)c(C(=O)C(C)C)c2O)c(O)c(C(=O)C(C)C)c1O	0%
CC(C)CC(=O)c1c(O)c(C(=O)CC(C)C)c(O)c(C(c2ccc(OCc3ccccc3)cc2)c2c(O)c(C(=O)CC(C)C)c(O)c(C(=O)CC(C)C)c2O)c1O	70%
CC(C)CC(=O)c1c(O)c(C(=O)CC(C)C)c(O)c(C(c2ccc3c(c2)OCO3)c2c(O)c(C(=O)CC(C)C)c(O)c(C(=O)CC(C)C)c2O)c1O	13.9%
CC(C)CC(=O)c1c(O)c(C(=O)CC(C)C)c(O)c(C(c2c(O)c(C(=O)CC(C)C)c(O)c(C(=O)CC(C)C)c2O)c2ccnc3ccccc23)c1O	30.1%
CC(C)CC(=O)c1c(O)c(C(=O)CC(C)C)c(O)c(C(c2ccccn2)c2c(O)c(C(=O)CC(C)C)c(O)c(C(=O)CC(C)C)c2O)c1O	64.7%
CC(C)CC(=O)c1c(O)c(C(=O)CC(C)C)c(O)c(C(c2ccco2)c2c(O)c(C(=O)CC(C)C)c(O)c(C(=O)CC(C)C)c2O)c1O	56.8%
CC(=O)c1c(O)c(C(C)=O)c(O)c(C(c2c(O)c(C(C)=O)c(O)c(C(C)=O)c2O)c2ccnc3ccccc23)c1O	71.1%
CC(=O)c1c(O)c(C(C)=O)c(O)c(C(c2ccc(N(C)C)cc2)c2c(O)c(C(C)=O)c(O)c(C(C)=O)c2O)c1O	60.6%
CC(C)CC(=O)c1c(O)c(C(=O)CC(C)C)c(O)c(C(CCc2ccccc2)c2c(O)c(C(=O)CC(C)C)c(O)c(C(=O)CC(C)C)c2O)c1O	15%
CC(C)CC(=O)c1c(O)c(C=O)c(O)c(C(c2ccc(OCc3ccccc3)cc2)c2c(O)c(C=O)c(O)c(C(=O)CC(C)C)c2O)c1O	0%
CC(=O)c1c(O)c(C(C)=O)c(O)c(C(c2c(O)c(C(C)=O)c(O)c(C(C)=O)c2O)C2CCCCC2)c1O	78.5%
CC(=O)c1c(O)c(Cc2c(O)c(C(C)=O)c(O)c(C(C)=O)c2O)c(O)c(C(C)=O)c1O	0%
CC(=O)c1c(O)c(C(C)=O)c(O)c(C(c2ccc(O)cc2)c2c(O)c(C(C)=O)c(O)c(C(C)=O)c2O)c1O	56%
CC(=O)c1c(O)c(C(C)=O)c(O)c(C(c2ccco2)c2c(O)c(C(C)=O)c(O)c(C(C)=O)c2O)c1O	73%
CCC(c1c(O)c(C(C)=O)c(O)c(C(C)=O)c1O)c1c(O)c(C(C)=O)c(O)c(C(C)=O)c1O	17.5%
CC(C)CC(=O)c1c(O)c(C(=O)CC(C)C)c(O)c(C(c2ccccc2)c2c(O)c(C(=O)CC(C)C)c(O)c(C(=O)CC(C)C)c2O)c1O	66.5%
CC(=O)c1c(O)c(C(C)=O)c(O)c(C(CCc2ccccc2)c2c(O)c(C(C)=O)c(O)c(C(C)=O)c2O)c1O	16%
CC(C)CC(=O)c1c(O)c(C=O)c(O)c(C(c2ccccn2)c2c(O)c(C=O)c(O)c(C(=O)CC(C)C)c2O)c1O	26.9%
CC(C)CC(=O)c1c(O)c(C=O)c(O)c(Cc2c(O)c(C=O)c(O)c(C(=O)CC(C)C)c2O)c1O	0%

Tested on: Human immunodeficiency virus 1
Test: Antiviral activity against HIV1 NL4-3 infected in GFP expressing human CEM cells assessed as inhibition of viral infection measured after 9 days postinfection by microfluorometry
Assay type: functional, organism-based
Settings: Human immunodeficiency virus 1, NL4-3, CCRF-CEM, 216 h
Procedure, shortened: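 CEM-GFP human CD4+ T cells, which carry an integrated LTR-driven GFP reporter, infected with HIV-1 NL4.3 at MOI 0.05. Cells were incubated with samples for up to 9 days post-infection. Infection was followed by GFP fluorescence microscopy, and screening inhibition was quantified by GFP microfluorometry. IC50 is the concentration giving 50% inhibition of infected cells (n = 3).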

Compound	IC50
CC(C)CC(=O)c1c(O)c(C(=O)CC(C)C)c(O)c(C(c2ccc(OCc3ccccc3)cc2)c2c(O)c(C(=O)CC(C)C)c(O)c(C(=O)CC(C)C)c2O)c1O	2.71 µM
CC(C)CC(=O)c1c(O)c(C(=O)CC(C)C)c(O)c(C(c2ccccn2)c2c(O)c(C(=O)CC(C)C)c(O)c(C(=O)CC(C)C)c2O)c1O	3.37 µM
CC(=O)c1c(O)c(C(C)=O)c(O)c(C(c2c(O)c(C(C)=O)c(O)c(C(C)=O)c2O)c2ccnc3ccccc23)c1O	18.6 µM
CC(=O)c1c(O)c(C(C)=O)c(O)c(C(c2ccc(N(C)C)cc2)c2c(O)c(C(C)=O)c(O)c(C(C)=O)c2O)c1O	6.06 µM
CC(=O)c1c(O)c(C(C)=O)c(O)c(C(c2c(O)c(C(C)=O)c(O)c(C(C)=O)c2O)C2CCCCC2)c1O	4.09 µM
CC(=O)c1c(O)c(C(C)=O)c(O)c(C(c2ccco2)c2c(O)c(C(C)=O)c(O)c(C(C)=O)c2O)c1O	6.75 µM
CC(C)CC(=O)c1c(O)c(C(=O)CC(C)C)c(O)c(C(c2ccccc2)c2c(O)c(C(=O)CC(C)C)c(O)c(C(=O)CC(C)C)c2O)c1O	0.28 µM

Molecular target: Human immunodeficiency virus type 1 reverse transcriptase (Human immunodeficiency virus 1, UniProt Q72547)
Test: Inhibition of HIV1 reverse transcriptase by EIA
Settings: not given

Compound	EC50
CC(C)CC(=O)c1c(O)c(C(=O)CC(C)C)c(O)c(C(c2ccc(OCc3ccccc3)cc2)c2c(O)c(C(=O)CC(C)C)c(O)c(C(=O)CC(C)C)c2O)c1O	1.03 µM
CC(=O)c1c(O)c(C(C)=O)c(O)c(C(c2c(O)c(C(C)=O)c(O)c(C(C)=O)c2O)c2ccnc3ccccc23)c1O	0.47 µM

Tested on: not listed separately
Test: Cytotoxicity against GFP expressing human CEM cells assessed as maximal non-toxic concentration after 48 to 72 hrs by MTT assay
Assay type: cell-based, CCRF-CEM
Settings: not given
Procedure, shortened: as §1

Compound	MNTC
CC(C)CC(=O)c1c(O)c(C(=O)CC(C)C)c(O)c(C(c2ccc(O)cc2)c2c(O)c(C(=O)CC(C)C)c(O)c(C(=O)CC(C)C)c2O)c1O	1.45 µM
CC(C)CC(=O)c1c(O)c(Cc2c(O)c(C(=O)CC(C)C)c(O)c(C(=O)CC(C)C)c2O)c(O)c(C(=O)CC(C)C)c1O	0.17 µM
Cc1cn([C@H]2C[C@H](N=[N+]=[N-])[C@@H](CO)O2)c(=O)[nH]c1=O [ZIDOVUDINE]	5 µM
CC(C)C(=O)c1c(O)c(Cc2c(O)c(C(=O)C(C)C)c(O)c(C(=O)C(C)C)c2O)c(O)c(C(=O)C(C)C)c1O	0.09 µM
CC(C)CC(=O)c1c(O)c(C(=O)CC(C)C)c(O)c(C(c2ccc(OCc3ccccc3)cc2)c2c(O)c(C(=O)CC(C)C)c(O)c(C(=O)CC(C)C)c2O)c1O	5.75 µM
CC(C)CC(=O)c1c(O)c(C(=O)CC(C)C)c(O)c(C(c2ccc3c(c2)OCO3)c2c(O)c(C(=O)CC(C)C)c(O)c(C(=O)CC(C)C)c2O)c1O	2.77 µM
CC(C)CC(=O)c1c(O)c(C(=O)CC(C)C)c(O)c(C(c2c(O)c(C(=O)CC(C)C)c(O)c(C(=O)CC(C)C)c2O)c2ccnc3ccccc23)c1O	3.44 µM
CC(C)CC(=O)c1c(O)c(C(=O)CC(C)C)c(O)c(C(c2ccccn2)c2c(O)c(C(=O)CC(C)C)c(O)c(C(=O)CC(C)C)c2O)c1O	7.39 µM
CC(C)CC(=O)c1c(O)c(C(=O)CC(C)C)c(O)c(C(c2ccco2)c2c(O)c(C(=O)CC(C)C)c(O)c(C(=O)CC(C)C)c2O)c1O	3.75 µM
CC(=O)c1c(O)c(C(C)=O)c(O)c(C(c2c(O)c(C(C)=O)c(O)c(C(C)=O)c2O)c2ccnc3ccccc23)c1O	35.8 µM
CC(=O)c1c(O)c(C(C)=O)c(O)c(C(c2ccc(N(C)C)cc2)c2c(O)c(C(C)=O)c(O)c(C(C)=O)c2O)c1O	9.07 µM
CC(C)CC(=O)c1c(O)c(C(=O)CC(C)C)c(O)c(C(CCc2ccccc2)c2c(O)c(C(=O)CC(C)C)c(O)c(C(=O)CC(C)C)c2O)c1O	0.71 µM
CC(C)CC(=O)c1c(O)c(C=O)c(O)c(C(c2ccc(OCc3ccccc3)cc2)c2c(O)c(C=O)c(O)c(C(=O)CC(C)C)c2O)c1O	7.46 µM
CC(=O)c1c(O)c(C(C)=O)c(O)c(C(c2c(O)c(C(C)=O)c(O)c(C(C)=O)c2O)C2CCCCC2)c1O	9.73 µM
CC(=O)c1c(O)c(Cc2c(O)c(C(C)=O)c(O)c(C(C)=O)c2O)c(O)c(C(C)=O)c1O	0.23 µM
CC(=O)c1c(O)c(C(C)=O)c(O)c(C(c2ccc(O)cc2)c2c(O)c(C(C)=O)c(O)c(C(C)=O)c2O)c1O	14.3 µM
CC(=O)c1c(O)c(C(C)=O)c(O)c(C(c2ccco2)c2c(O)c(C(C)=O)c(O)c(C(C)=O)c2O)c1O	15.1 µM
CCC(c1c(O)c(C(C)=O)c(O)c(C(C)=O)c1O)c1c(O)c(C(C)=O)c(O)c(C(C)=O)c1O	2.17 µM
CC(C)CC(=O)c1c(O)c(C(=O)CC(C)C)c(O)c(C(c2ccccc2)c2c(O)c(C(=O)CC(C)C)c(O)c(C(=O)CC(C)C)c2O)c1O	0.74 µM
CC(=O)c1c(O)c(C(C)=O)c(O)c(C(CCc2ccccc2)c2c(O)c(C(C)=O)c(O)c(C(C)=O)c2O)c1O	1.87 µM
CC(C)CC(=O)c1c(O)c(C=O)c(O)c(C(c2ccccn2)c2c(O)c(C=O)c(O)c(C(=O)CC(C)C)c2O)c1O	15.9 µM
CC(C)CC(=O)c1c(O)c(C=O)c(O)c(Cc2c(O)c(C=O)c(O)c(C(=O)CC(C)C)c2O)c1O	4.1 µM
